Experimental data taken from ChEMBL document CHEMBL4732237, “Discovery of 4-alkoxy-2-aryl-6,7-dimethoxyquinolines as a new class of topoisomerase I inhibitors endowed with potent in vitro anticancer activity” (2021).

Legend:
UACC-62 = experiment: Growth inhibition of human UACC-62 cells incubated for 48 hrs by sulforhodamine B assay; format: functional
How it was run: (§1)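 NCI five-dose assay, with drug stocks in DMSO diluted in medium to five concentrations (10-fold or ½-log series). Cells in RPMI 1640/5% FBS were pre-incubated 24 h, and time-zero plates were TCA-fixed at drug addition. After 48 h at 37 °C, cells were TCA-fixed, SRB-stained and read at 515 nm. GI50 is from [(Ti-Tz)/(C-Tz)]×100 = 50, TGI from Ti = Tz, and LC50 from [(Ti-Tz)/Tz]×100 = -50.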

SK-MEL-5 = experiment: Growth inhibition of human SK-MEL-5 cells incubated for 48 hrs by sulforhodamine B assay; format: functional
How it was run: (§2)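 NCI five-dose screen (0.01–100 µM; five concentrations plus control). Cells grown in RPMI 1640/5% FBS/2 mM L-glutamine and preincubated 24 h, with time-zero plates TCA-fixed. Drug exposure 48 h at 37 °C, followed by SRB protein staining and reading at 515 nm. GI50 is the concentration at [(Ti-Tz)/(C-Tz)]×100 = 50.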

MOLT-4 = experiment: Growth inhibition of human MOLT-4 cells incubated for 48 hrs by sulforhodamine B assay; format: functional; how it was run: as §2
CCRF-CEM = experiment: Growth inhibition of human CCRF-CEM cells incubated for 48 hrs by sulforhodamine B assay; format: functional
How it was run: (§3)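 NCI five-dose screen covering 0.01–100 µM, prepared as 10-fold or ½-log dilutions from DMSO stock. Cells in RPMI 1640 with 5% FBS were exposed for 48 h at 37 °C after 24 h preincubation. Adherent cells were fixed with TCA (final 10%) and suspension cells were settled before fixing. Stain was SRB, read at 515 nm. GI50 = 50% reduction in net protein increase versus control, with Tz taken at drug addition.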

DU-145 = experiment: Growth inhibition of human DU-145 cells incubated for 48 hrs by sulforhodamine B assay; format: functional; how it was run: as §3
MCF7 = experiment: Growth inhibition of human MCF7 cells incubated for 48 hrs by sulforhodamine B assay; format: functional; how it was run: as §3
UACC-257 = experiment: Growth inhibition of human UACC-257 cells incubated for 48 hrs by sulforhodamine B assay; format: functional; how it was run: as §1
786-0 = experiment: Growth inhibition of human 786-0 cells incubated for 48 hrs by sulforhodamine B assay; format: functional; how it was run: as §3
OVCAR-3 = experiment: Growth inhibition of human OVCAR-3 cells incubated for 48 hrs by sulforhodamine B assay; format: functional; how it was run: as §2
RXF 393 = experiment: Growth inhibition of human RXF 393 cells incubated for 48 hrs by sulforhodamine B assay; format: functional; how it was run: as §2
BT-549 = experiment: Growth inhibition of human BT-549 cells incubated for 48 hrs by sulforhodamine B assay; format: functional; how it was run: as §3
NCI-H322M = experiment: Growth inhibition of human NCI-H322M cells incubated for 48 hrs by sulforhodamine B assay; format: functional; how it was run: as §2
Hs-578T = experiment: Growth inhibition of human HS-578T cells incubated for 48 hrs by sulforhodamine B assay; format: functional; how it was run: as §3
SK-OV-3 = experiment: Growth inhibition of human SK-OV-3 cells incubated for 48 hrs by sulforhodamine B assay; format: functional; how it was run: as §2
IGROV-1 = experiment: Growth inhibition of human IGROV-1 cells incubated for 48 hrs by sulforhodamine B assay; format: functional; how it was run: as §3
HCT-29 = experiment: Growth inhibition of human […] cells incubated for 48 hrs by sulforhodamine B assay; format: functional; how it was run: as §3
SF-539 = experiment: Growth inhibition of human SF-539 cells incubated for 48 hrs by sulforhodamine B assay; format: functional; how it was run: as §2
HL-60(TB) = experiment: Growth inhibition of human HL-60(TB) cells incubated for 48 hrs by sulforhodamine B assay; format: functional
How it was run: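 NCI-60 five-dose screen. Cells in RPMI 1640 with 5% FBS and 2 mM L-glutamine were plated at 5000–40,000 cells/well and preincubated 24 h at 37 °C, 5% CO2. Drugs in DMSO were given at five serial 10-fold or ½-log dilutions for 48 h. Adherent cells fixed with 10% TCA (final); suspension cells fixed after settling. SRB stained; A515. GI50 from [(Ti-Tz)/(C-Tz)]x100 = 50.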

SF-268 = experiment: Growth inhibition of human SF-268 cells incubated for 48 hrs by sulforhodamine B assay; format: functional; how it was run: as §2
LOX IMVI = experiment: Growth inhibition of human LOX IMVI cells incubated for 48 hrs by sulforhodamine B assay; format: functional; how it was run: as §3
UO-31 = experiment: Growth inhibition of human UO-31 cells incubated for 48 hrs by sulforhodamine B assay; format: functional; how it was run: as §1
HCT-15 = experiment: Growth inhibition of human HCT-15 cells incubated for 48 hrs by sulforhodamine B assay; format: functional; how it was run: as §3
KM12 = experiment: Growth inhibition of human KM12 cells incubated for 48 hrs by sulforhodamine B assay; format: functional; how it was run: as §3
NCI-H226 = experiment: Growth inhibition of human NCI-H226 cells incubated for 48 hrs by sulforhodamine B assay; format: functional; how it was run: as §2
[1] = target: T1, DNA topoisomerase 1 (Homo sapiens) (UniProt P11387); experiment: Inhibition of recombinant human TOPO1 assessed as TOP1-DNA cleavage complexes at 1 uM using 3'-[32-P]-117 labeled bp DNA as substrate incubated for 30 mins by SDS-PAGE analysis relative to control
T1 sequence (whole entry): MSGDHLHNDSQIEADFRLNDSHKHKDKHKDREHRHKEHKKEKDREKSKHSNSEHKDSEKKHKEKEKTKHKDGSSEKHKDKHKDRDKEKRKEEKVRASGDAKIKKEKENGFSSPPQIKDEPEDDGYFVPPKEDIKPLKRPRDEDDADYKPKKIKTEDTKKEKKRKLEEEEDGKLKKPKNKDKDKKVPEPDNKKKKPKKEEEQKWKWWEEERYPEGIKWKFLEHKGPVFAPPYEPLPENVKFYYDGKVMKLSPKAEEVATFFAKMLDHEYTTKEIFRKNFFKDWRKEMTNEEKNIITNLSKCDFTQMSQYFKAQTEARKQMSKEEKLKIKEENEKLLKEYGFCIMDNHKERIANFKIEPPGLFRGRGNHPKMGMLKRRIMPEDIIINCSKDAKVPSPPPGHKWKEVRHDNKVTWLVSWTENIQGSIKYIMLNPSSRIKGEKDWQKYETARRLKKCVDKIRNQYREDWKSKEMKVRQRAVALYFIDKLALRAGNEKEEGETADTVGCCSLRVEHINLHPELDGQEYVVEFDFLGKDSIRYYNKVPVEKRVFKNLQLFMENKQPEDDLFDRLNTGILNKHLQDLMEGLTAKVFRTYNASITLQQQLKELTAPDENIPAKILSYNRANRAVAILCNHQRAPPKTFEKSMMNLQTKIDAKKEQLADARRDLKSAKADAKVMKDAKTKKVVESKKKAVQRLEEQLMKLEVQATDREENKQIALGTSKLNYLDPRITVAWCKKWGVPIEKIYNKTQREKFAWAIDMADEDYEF

SK-MEL-28 = experiment: Growth inhibition of human SK-MEL-28 cells incubated for 48 hrs by sulforhodamine B assay; format: functional; how it was run: as §2
SN12C = experiment: Growth inhibition of human SN12C cells incubated for 48 hrs by sulforhodamine B assay; format: functional; how it was run: as §2
HOP-92 = experiment: Growth inhibition of human HOP-92 cells incubated for 48 hrs by sulforhodamine B assay; format: functional; how it was run: as §3

COc1cc2nc(-c3ccc(C(F)(F)F)cc3)cc(OCCCN3CCCC3)c2cc1OC
GI50 (UACC-62): 1380 nM | GI50 (SK-MEL-5): 247 nM | TGI (SK-MEL-5): 645 nM | GI50 (MOLT-4): 994 nM | GI50 (CCRF-CEM): 1080 nM | GI50 (DU-145): 1370 nM | GI50 (MCF7): 976 nM | GI50 (UACC-257): 1410 nM | GI50 (786-0): 2130 nM | GI50 (OVCAR-3): 2150 nM | GI50 (RXF 393): 1130 nM | GI50 (BT-549): 1990 nM | GI50 (NCI-H322M): 6770 nM | GI50 (Hs-578T): 1740 nM | GI50 (SK-OV-3): 2550 nM | GI50 (IGROV-1): 592 nM | GI50 (HCT-29): 446 nM | GI50 (SF-539): 1870 nM | GI50 (HL-60(TB)): 1840 nM | GI50 (SF-268): 2390 nM | GI50 (LOX IMVI): 116 nM | TGI (LOX IMVI): 275 nM | GI50 (UO-31): 2020 nM | GI50 (HCT-15): 416 nM | GI50 (KM12): 1340 nM | GI50 (NCI-H226): 343 nM | inhibition [1]: 0% | GI50 (SK-MEL-28): 1200 nM | GI50 (SN12C): 673 nM | GI50 (HOP-92): 460 nM
